How the values were obtained:
[1] = tested on: bovine type II collagen antibody; experiment: Collagen antibody level in CIA mice serum; assay type: in vivo, DBA1 mice; conditions: CIA mice serum at end of study, ELISA, N = 6
In short: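 Serum came from CIA DBA1 mice (N = 6 per group) at the end of the study, spun at 10,000 rpm for 10 min, then cleared at 10,000 rpm for 3 min and diluted 1:40,000. Anti-bovine type II collagen ELISA: wells blocked 1 h at room temperature; standards and samples 2 h; secondary antibody 1 h; TMB 15 min; stopped and read at A450. Levels were taken from a standard curve; mean ± SEM.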

[2] = tested on: collagen-induced arthritis (CIA) joints; experiment: Histopathology study of limbs; assay type: in vivo, DBA1 mice; conditions: MTX 1.5 mg/kg i.p., CIA mice limbs, H&E, N = 4

## CN(Cc1cnc2nc(N)nc(N)c2n1)c1ccc(C(=O)N[C@@H](CCC(=O)O)C(=O)O)cc1 [MTX, Methotrexate]
[1]
  bovine collagen antibody level in serum compared to vehicle group: lower
[2]
  histopathological changes (inflammation, synovial hyperplasia, cartilage/bone erosion): reduced occurrence of the changes
